# Measurements collected from several papers.
# Target: Phosphorylase b kinase gamma catalytic chain, skeletal muscle/heart isoform (PHKG1, Homo sapiens, UniProt Q16816)
Structure (SMILES),test,setting,remaining binding
Cc1nc(N2CC[C@@H](O)C2)ncc1-c1cc(C(F)(F)F)cc2[nH]ncc12,"cell-free assay, competition with immobilised ligand",1 µM,81%
F[C@@H]1CCN(c2nccc(-c3cnn4ncccc34)n2)C1,binding,1 µM,100%
COc1cnc(Nc2cccc(S(N)(=O)=O)c2)nc1N1CCN(c2ccccc2)C(=O)C1,"binding, competition with immobilised ligand",1 µM,100%
Cc1cnn2ncc(-c3ccnc(N(C)C)n3)c2c1,binding,1 µM,85%
O=C(c1ccc(Nc2ncc(Cl)c(-c3cc4ccccc4s3)n2)cc1)N1CCC(N2CCCC2)CC1,"binding, competition with immobilised ligand",1 µM,54%
c1cnn2ncc(-c3ccnc(N4CCC45COC5)n3)c2c1,binding,1 µM,85%
O=C(c1ccc(Nc2ncc(Cl)c(-c3ccc(Cl)s3)n2)cc1)N1CCC(N2CCCC2)CC1,"binding, competition with immobilised ligand",1 µM,85%
O=C(NCC1CCOCC1)c1n[nH]cc1NC(=O)c1c(F)cccc1F,"binding, competition with immobilised ligand",1 µM,100%
C[C@H]1CCN(c2nccc(-c3cnn4ncccc34)n2)C1,binding,1 µM,100%
COc1cnc(Nc2cccc(S(N)(=O)=O)c2)nc1N1CCN(c2ccccc2)CC1,"binding, competition with immobilised ligand",1 µM,97%
CCN1CCN(Cc2ccc(C(=O)Nc3ccc(C)c(Oc4ccc5c(c4)CC(=O)N5)c3)cc2C(F)(F)F)CC1,"binding, competition with immobilised ligand",1 µM,100%
CC(=O)c1c(NS(C)(=O)=O)c2cc(-c3ccc(Cl)cc3)c(-c3ccc(Cl)cc3Cl)nc2n(C)c1=O,"cell-free assay, competition with immobilised ligand",1 µM,94%
Cc1cnc(Nc2ccc(C(=O)N3CCC(N4CCCC4)CC3)cc2)nc1-c1cc2ccccc2s1,"binding, competition with immobilised ligand",1 µM,54%
CN(c1nccc(-c2cnn3ncccc23)n1)C1CC1,binding,1 µM,100%
Cc1c(NC(=O)c2cc(C(N)=O)nc3cc(F)ccc23)c(C(F)(F)F)nn1Cc1ccc(C(C)(C)C)cc1,"cell-free assay, competition with immobilised ligand",1 µM,100%
CC1CCCN1c1nccc(-c2cnn3ncccc23)n1 (stereo not shown),binding,1 µM,100%
COc1ccc2cc(OCC3(C(=O)O)CN(C(=O)c4ccc(F)cc4)C3)ccc2c1,"cell-free assay, competition with immobilised ligand",1 µM,100%
C[C@@H](c1ccc(-n2cnc3c(N)ncnc32)cc1)N1CCc2nn(C)c(Cc3ccccc3)c2C1=O,"binding, competition with immobilised ligand",0.1 µM,90%
O=C(O)[C@H]1[C@H](Cn2nnc3ccccc3c2=O)CC[C@@H]1C(=O)c1ccc(OCCC2CCOCC2)cc1,"cell-free assay, competition with immobilised ligand",1 µM,74%
COc1ccnn2ncc(-c3ccnc(N(C)C)n3)c12,binding,1 µM,100%
CCC(=N\O)/C(C)=C/c1ccc(F)cc1,"cell-free assay, competition with immobilised ligand",1 µM,100%
Nc1ncc2c(n1)-c1c([nH]c3ccc(C#CC4CC4)cc13)CCCC2,"binding, competition with immobilised ligand",1 µM,93%
